Results published in ChEMBL document CHEMBL1126048, “Synthesis and pharmacological investigation of the enantiomers of muscarone and allomuscarone” (J Med Chem, 1992).

Assays:
[1] = organism: Rattus norvegicus; test: Hill coefficient for affinity to M3 muscarinic receptor of rat cerebral cortex
[2] = organism: Cavia porcellus; test: In vitro potency against muscarinic preparation from guinea pig trachea; type: functional
Method in brief: (§1)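 Isolated tissues: guinea pig atria, ileum and trachea, and rat jejunum and bladder. Agonist concentration–response curves were run, with potency expressed as −log EC50. Values are means ± SEM of six to nine experiments.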

[3] = organism: Cavia porcellus; test: In vitro potency against muscarinic preparation from guinea pig atria; type: functional; method in brief: as §1
[4] = organism: Rattus norvegicus; test: Hill coefficient for affinity to M1 muscarinic receptor of rat cerebral cortex
[5] = organism: Cavia porcellus; test: In vitro potency against muscarinic preparation from guinea pig ileum; type: functional; method in brief: as §1
[6] = organism: Rattus norvegicus; test: In vitro potency against muscarinic preparation from rat jejunum; type: functional; method in brief: as §1
[7] = organism: Rattus norvegicus; test: Hill coefficient for affinity to M2 muscarinic receptor of rat cerebral cortex
[8] = organism: Cavia porcellus; test: In vitro potency against muscarinic preparation from guinea pig ileum.; type: functional; method in brief: as §1
[9] = organism: Rattus norvegicus; test: In vitro potency against muscarinic preparation from rat bladder.; type: functional; method in brief: as §1
[10] = organism: Cavia porcellus; test: In vitro potency against muscarinic preparation from guinea pig trachea.; type: functional; method in brief: as §1
[11] = organism: Cavia porcellus; test: In vitro potency against muscarinic preparation from guinea pig atria.; type: functional; method in brief: as §1
[12] = organism: Rattus norvegicus; test: In vitro potency against muscarinic preparation from rat jejunum.; type: functional; method in brief: as §1
[13] = molecular target: T1, Muscarinic acetylcholine receptor M1 (Rattus norvegicus) (UniProt P08482); details: Cerebral cortex
T1 sequence (whole entry): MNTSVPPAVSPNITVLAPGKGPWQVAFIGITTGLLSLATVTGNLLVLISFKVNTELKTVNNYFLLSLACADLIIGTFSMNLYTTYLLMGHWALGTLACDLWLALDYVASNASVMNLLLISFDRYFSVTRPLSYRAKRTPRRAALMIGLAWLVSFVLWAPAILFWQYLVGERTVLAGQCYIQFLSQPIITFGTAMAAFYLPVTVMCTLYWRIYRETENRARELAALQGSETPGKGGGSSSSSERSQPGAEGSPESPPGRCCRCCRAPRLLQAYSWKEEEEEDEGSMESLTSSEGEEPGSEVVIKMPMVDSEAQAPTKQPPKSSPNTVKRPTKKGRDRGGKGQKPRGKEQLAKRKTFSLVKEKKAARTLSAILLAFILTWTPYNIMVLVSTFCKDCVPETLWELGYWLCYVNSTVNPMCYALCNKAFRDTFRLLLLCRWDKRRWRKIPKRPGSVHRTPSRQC

[14] = molecular target: T1, Muscarinic acetylcholine receptor M1 (Rattus norvegicus); details: Cerebral cortex; remark: listed apart in the source

Compound	nH [1]	EC50 [2] [nM]	EC50 [3] [nM]	nH [4]	EC50 [5] [nM]	EC50 [6] [nM]	nH [7]	EC50 [8] [nM]	EC50 [9] [nM]	EC50 [10] [nM]	EC50 [11] [nM]	EC50 [12] [nM]	nH [13]	nH [14]
C[C@@H]1O[C@H](C[N+](C)(C)C)CC1=O.[I-]	0.78	1.12	1.2	0.79	0.794	7.41	0.58	–	–	–	–	–	–	–
C[C@H]1O[C@@H](C[N+](C)(C)C)CC1=O.[I-]	1	–	–	1	–	–	0.6	302	3550	490	501	–	–	–
C[C@@H]1O[C@@H](C[N+](C)(C)C)CC1=O.[I-]	0.92	–	–	0.74	–	–	0.58	3.47	105	–	5.13	20.4	–	–
C[C@H]1O[C@@H](C[N+](C)(C)C)C[C@@H]1O	–	–	–	–	–	–	–	2400	–	–	6760	–	0.76	–
C[C@H]1O[C@H](C[N+](C)(C)C)CC1=O.[I-]	0.9	–	–	0.89	–	–	0.63	148	2000	–	229	661	–	–
C[C@@H]1O[C@H](C[N+](C)(C)C)C[C@H]1O	–	–	–	–	–	–	–	7.41	–	–	20.4	–	–	1
